Bioassay records as filed in PubChem.
Only some compounds are listed: those with a hit (about 2.4% of all), similar ones and a draw of the others.
dFosB act: activators of delta FosB homodimer, primary screen, biochemical, fluorescence polarization, TAMRA-CDK5 oligo, single point; Protein FosB (Mus musculus), P13346; purified delta FosB; percent of positive-control signal above neutral wells; activation, % at 25 µM; actives 0.99% (n = 340,000); AID 493131, 2011;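 active = mean activation above about 17%, with every replicate also reaching it, limit read from the data, passing the limit was not always enough; inconclusive = only one of the two conditions met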
Target sequence (P13346 whole entry, looked up): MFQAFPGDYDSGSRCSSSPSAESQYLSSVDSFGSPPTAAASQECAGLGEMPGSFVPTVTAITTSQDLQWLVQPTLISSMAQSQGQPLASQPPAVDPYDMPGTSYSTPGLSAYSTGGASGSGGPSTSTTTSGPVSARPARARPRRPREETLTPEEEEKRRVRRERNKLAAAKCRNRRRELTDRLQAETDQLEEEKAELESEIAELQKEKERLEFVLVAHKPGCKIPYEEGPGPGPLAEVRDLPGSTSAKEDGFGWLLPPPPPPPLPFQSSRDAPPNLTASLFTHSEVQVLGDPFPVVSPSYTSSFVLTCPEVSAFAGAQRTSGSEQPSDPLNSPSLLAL
Rtt109 Vps75: inhibitors of C. albicans Rtt109/Vps75 HAT, primary screen, biochemical, ThioGlo CoA-SH fluorescence, plate reader; actives 0.16% (n = 330,000); AID 540336, 2011; Histone acetyltransferase RTT109 (Candida albicans (strain SC5314 / ATCC MYA-2876)), …; inhibition, % at 34.9 µM; purified Rtt109/Vps75, 4 h;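 active = inhibition of at least 50% in every replicate; inconclusive = best replicate reaches 50% inhibition but some replicates fall short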
Target sequence (Q5AAJ8 whole entry, looked up): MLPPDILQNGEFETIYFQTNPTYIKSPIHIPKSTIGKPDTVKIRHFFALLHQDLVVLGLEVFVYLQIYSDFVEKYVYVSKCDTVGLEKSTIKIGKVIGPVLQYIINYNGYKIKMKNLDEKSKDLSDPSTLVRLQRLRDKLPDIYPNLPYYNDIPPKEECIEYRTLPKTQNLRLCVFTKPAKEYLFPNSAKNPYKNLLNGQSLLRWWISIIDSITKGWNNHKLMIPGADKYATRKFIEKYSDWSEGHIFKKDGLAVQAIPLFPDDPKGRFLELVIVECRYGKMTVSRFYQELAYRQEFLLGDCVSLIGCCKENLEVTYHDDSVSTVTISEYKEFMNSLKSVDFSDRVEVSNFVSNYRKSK
HIV Env fusion: inhibitors of HIV-1 Env-driven cell-cell fusion, primary screen, HeLa-JRFL effector, CEM21 target cells, luciferase | inhibition, % at 12.3 µM | actives 1.1% (n = 360,000);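 active = mean replicate inhibition score of at least 50 and every replicate individually at or above 50; inconclusive = only one of the two criteria met; inactive = mean below 50 and not all replicates reaching 50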;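 also: 0% = plate neutral controls and 100% = maraviroc near 300 nM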
GSIS activator: GLuc luminescence reporter in INS-1E cells, primary screen for activators of glucose-dependent secretion of insulin | actives 0.61% (n = 370,000) | activation, % at 16.6 µM | AID 743287, 2014 | INS-1E GLuc reporter insulin secretion, 2-3 h;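 active = lowest replicate activation of at least 40%, so every replicate reaches that level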;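 also: 0% = median of neutral control wells and 100% = median of IBMX positive control wells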
miR122 inh: miR-122 Renilla sensor signal increase in Huh7, primary screen, miR-122 inhibitor project, cell-based, single point, plate reader | activation (reporter increase), % at 12.5 µM | actives 0.3% (n = 340,000) | Huh7 miR-122 Renilla luciferase sensor, 48 h; neutral wells = 0, positive control = 100;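 active = mean replicate activation score at least 90 and every replicate individually at or above 90; inconclusive = only one of the two criteria met; inactive = neither criterion met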;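 also: higher luciferase means less miR-122 activity so hits act as miR-122 inhibitors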
Cneo AK release: Cryptococcus neoformans cell lysis inducers, primary screen, AK release luminescence, single concentration | lysis activity, % at 15 µM | AID 651654, 2012 | actives 0.2% (n = 360,000) | C. neoformans lysis, adenylate kinase release luminescence, 4 h; normalised: neutral wells 0, clomiphene wells 100;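 active = mean lysis activity across replicates of at least 80%, whatever share of replicates individually reach that level; inactive = mean lysis activity below 80%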
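Signal: Adenylate kinase release luminescence | Assay system: Log-phase Cryptococcus neoformans yeast cells | Input: Cells at 5 × 10^6 per mL | Buffer or medium: Fresh YPD growth medium | Compound: Single dose | Schedule: Static 4 h at 37 °C with compound, 1 h detection | Controls: Clomiphene | Read-out: Luminescence rise reflecting yeast cell lysis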
The depositor's hits bear a star; ? = inconclusive; · = no result given; [ ] = remark or other dose.

SMILES | dFosB act | Rtt109 Vps75 | HIV Env fusion | GSIS activator | miR122 inh | Cneo AK release
C[C@H](CO)N1C[C@H](C)[C@@H](CN(C)C(=O)c2ccc(F)cc2)Oc2cc(C3=CCCCC3)ccc2S1(=O)=O | · | · | -42.5[16.7 µM] | -13.9 | 44.8[16.7 µM] | 47.0
Cc1cc(NC(=O)c2ccc(C)c([N+](=O)[O-])c2)no1 | -3.5 | 0.6 | -8.5 | -14.8 | · | ·
N#C[C@H]1[C@@H](c2ccc(-c3ccccc3)cc2)[C@@H](CO)N1S(=O)(=O)Cc1ccccc1 | · | · | 62.5*[16.7 µM] | -25.1 | · | 2.3
Cc1nc(N/N=C/c2ccccn2)sc1C | · | · | 106.9* | 3.0 | · | ·
Cc1cnc(C)c(Nc2nc(C(N)Cc3ccc(C(F)(F)F)cc3)cs2)n1 (configuration not stated) | · | · | 106.4* | -35.7 | 1.8 | 9.9
CN1/C(=C\C(=O)COC(=O)Cn2nnc(-c3ccccc3)n2)C(C)(C)c2ccccc21 | 52.1* | -3.5 | 35.5 | · | -2.8 | 1.1
CC(OC(=O)C1COc2ccccc2O1)C(=O)c1ccccc1 (configuration not stated) | · | · | -4.9 | 48.4* | -2.4 | 8.4
c1ccc2c(c1)ncn2CCCCOc1ccc2c(c1)CCC2 | -14.9 | · | 87.7* | · | 1.7 | 24.6
O=C(Nc1ccc(OC(F)F)cc1)c1ncc(Cl)c(Cl)c1Cl | -3.6 | -0.2 | 7.9 | 6.6 | · | ·
C[C@H](CO)N1C[C@H](C)[C@@H](CN(C)Cc2ccc(Cl)c(Cl)c2)Oc2c(NC(=O)c3nc4ccccc4s3)cccc2C1=O | · | · | 7.6[16.7 µM] | 9.0 | 10.9[16.7 µM] | -0.3
Cc1c(Cl)cccc1NC(=S)NCCc1ccc(F)cc1 | -0.2 | 4.4 | -12.5 | -16.2 | 12.8 | 7.2
COc1ccc(NC(=O)C2CCCN2S(=O)(=O)c2ccc3c(c2)CCC(=O)N3)cc1Cl (configuration not stated) | -6.4 | 15.3 | 84.9* | 2.5 | -1.7 | -3.4
CC12N=C3SCc4ccccc4CN3[C@H](c3ccccc3O1)[C@H]2CO[Si](C)(C)C(C)(C)C | · | · | 1.9[16.7 µM] | · | · | 9.4
CS(=O)(=O)N1CC2(C1)[C@H](c1ccccc1)[C@H](CO)N2CC1CC1 | · | · | · | 9.9 | · | ·
CCN1CCN(c2nc3c(C)cccn3c(=O)c2/C=C(\C#N)S(=O)(=O)c2ccc(C)cc2)CC1 | 0.3 | 29.5 | 4.1 | · | -4.5 | -0.2
C=CCn1c(=NC(=O)c2ccc(S(=O)(=O)N3CCc4ccccc4C3)cc2)sc2cc(S(N)(=O)=O)ccc21 | ? | -8.7 | · | 2.3 | 63.9 | -1.5
CCOc1ccccc1NC(=O)C1CCN(c2nc(-c3ccc(OC)cc3)no2)CC1 | 2.4 | -13.0 | -15.3 | · | -3.1 | 4.8
Cc1ccccc1S(=O)(=O)N[C@H]1CC[C@H](CCn2cc(Cc3ccccc3)nn2)O[C@H]1CO | · | · | 6.8[16.7 µM] | -13.8 | · | -1.8
COc1ccc(NC(=O)Nc2ccc3c(c2)C(=O)N([C@@H](C)CO)C[C@H](C)[C@H](CN(C)Cc2ccc(C(F)(F)F)cc2)O3)cc1 | · | · | 28.7[16.7 µM] | -9.7 | 149.5*[16.7 µM] | 39.9
O=C(Nc1cc(S(=O)(=O)N2CCCCC2)ccc1O)c1ccccc1NS(=O)(=O)c1ccc(F)cc1 | -2.3 | -16.0 | 6.0 | -51.0 | -3.4 | 3.0
O=C(NCC[C@@H]1CC[C@@H](NS(=O)(=O)Cc2ccccc2)[C@H](CO)O1)C1CCC1 | · | · | 2.5[16.7 µM] | 10.9 | 4.3[16.7 µM] | 15.8
COc1ccc(CCNc2oc(-c3cccc4ccccc34)nc2P(=O)(OC)OC)cc1OC | -12.2 | -15.0 | 68.6* | 11.2 | -5.0 | 3.2
C/C=C/c1cnc2c(c1)C(=O)N([C@H](C)CO)C[C@@H](C)[C@@H](CN(C)C(=O)C1CC1)O2 | · | · | -23.2[16.7 µM] | 11.3 | -0.7[16.7 µM] | ·
C[C@H](CO)N1C[C@H](C)[C@H](CN(C)Cc2ccc(C(=O)O)cc2)OCCCC[C@H](C)Oc2ccc(NC(=O)Nc3ccc(C(F)(F)F)cc3)cc2C1=O | · | · | 9.6[16.7 µM] | 12.1 | 1.4[16.7 µM] | -1.7
Cc1cccc(C(O)c2ncc(-c3ccccc3F)[nH]2)c1C (configuration not stated) | · | · | 1.5 | -1.9 | 95.9* | 0.4
SMILES | dFosB act | Rtt109 Vps75 | HIV Env fusion | GSIS activator | miR122 inh | Cneo AK release
O=C(CC(NC(=O)c1ccccc1)c1ccccc1)Nc1cccc2ccccc12 (configuration not stated) | ? | 1.6 | -25.2 | 94.8* | 4.9 | ·
C/C(=N\NC(=O)c1c(Cl)c(C)nn1C)c1ccc(NC(=O)C2CCC2)cc1 | 1.0 | 0.2 | 3.9 | -7.2 | 66.1 | 7.0
CC(C)C[C@@H]1NC(=O)[C@H](Cc2ccccc2)N(C)C(=O)[C@H](C)NC(=O)c2ccccc2NC(=O)[C@H](Cc2ccc(O)cc2)N(C)C1=O | 1.3 | 30.1 | · | -1.9 | 12.2 | -5.8
O=C(c1ccc(Cl)c(Cl)c1)N1CCC(=O)N([C@H](COCc2ccccc2)Cc2ccccc2)CC1 | · | · | 64.4* | -24.7 | · | ·
CN1C(=O)c2cc(NC(=O)c3ccc(F)cc3)ccc2OC[C@H]2O[C@H](CC(=O)NCC3CCCCC3)CC[C@@H]21 | · | · | 34.2[16.7 µM] | -0.3 | 8.8[16.7 µM] | 56.0
CC(=O)C1=C(C)N(Cc2ccc(Cl)cc2)C(=S)NC1c1ccccc1 (configuration not stated) | · | · | ? | -20.4 | · | ·
CO[C@H]1CC[C@@H]2CCN(C)C(=O)CC3(CCCCC3)CN(C)C(=O)c3cccc(C#N)c3OC[C@H]1O2 | · | · | -15.7[16.7 µM] | · | · | 1.4
CN(Cc1ccccc1)S(=O)(=O)c1ccc(S(=O)(=O)N(Cc2ccc(F)cc2)C2CCCC2)cc1 | -5.4 | -13.7 | 57.9* | -26.4 | -2.0 | 0.2
Cc1ccc2c(c1)N(C(C)C(=O)NCc1cccs1)C(=O)CO2 (configuration not stated) | 0.7 | 0.9 | 4.7 | 51.0* | 4.9 | -1.1
CO[C@H]1CN(C)C(=O)c2ccc(NC(=O)C3CC3)cc2OC[C@@H](C)N(Cc2cccc(F)c2)C[C@@H]1C | · | · | 22.2[16.7 µM] | -32.8 | -3.6[16.7 µM] | 0.1
CN=C1c2ccccc2CN1c1cccc(C(=O)OC)c1 | -0.3 | 6.0 | · | 88.6* | 0.0 | -2.2
CN(C)Cc1cn(CC[C@@H]2CC[C@H](N)[C@H](CO)O2)nn1 | · | · | 63.1*[16.7 µM] | -3.7 | 1.4[16.7 µM] | -8.1
Cc1cc(NO)c(C(C)C)cc1N=O | 8.6 | -0.9 | 66.5* | · | · | ·
COc1cccc(CN(C)C[C@H]2OCc3ccccc3-c3ccccc3C(=O)N([C@H](C)CO)C[C@H]2C)c1 | · | · | · | 3.3 | · | ·
S=c1[nH]nc(Cc2cccs2)n1-c1ccccc1 | -3.7 | -3.6 | · | 31.4 | 3.2 | -1.1
O=C(c1ccco1)N1CCN(c2nc(C(F)(F)F)nc3c2nnn3Cc2ccccc2)CC1 | -6.1 | 1.7 | 67.2* | -28.6 | · | ·
COc1ccc([N+](=O)[O-])cc1Nc1c2ccccc2nc2ccccc12 | 0.7 | 0.5 | 79.4* | -1.9 | 54.8 | -1.2
CN1CCN(C(=O)C[C@@H]2CC[C@@H]3[C@H](COC[C@@H](O)CN3C(=O)C3CC3)O2)CC1 | · | · | · | 13.1 | -2.9[16.7 µM] | -1.2
